Experimental data from ChEMBL document CHEMBL4813976, “Rational drug design of benzothiazole-based derivatives as potent signal transducer and activator of transcription 3 (STAT3) signaling pathway inhibitors” (Eur J Med Chem, 2021).

Tests used:
[1] = biological target: T1, Signal transducer and activator of transcription 3 (Homo sapiens, UniProt P40763); experiment: Inhibition of IL-6 induced STAT3 transcriptional activity in human HepG2 cells incubated for 1 hr followed by stimulation with IL-6 for 5.5 hrs by luciferase reporter gene assay; type: cell-based
T1 sequence (P40763 whole entry): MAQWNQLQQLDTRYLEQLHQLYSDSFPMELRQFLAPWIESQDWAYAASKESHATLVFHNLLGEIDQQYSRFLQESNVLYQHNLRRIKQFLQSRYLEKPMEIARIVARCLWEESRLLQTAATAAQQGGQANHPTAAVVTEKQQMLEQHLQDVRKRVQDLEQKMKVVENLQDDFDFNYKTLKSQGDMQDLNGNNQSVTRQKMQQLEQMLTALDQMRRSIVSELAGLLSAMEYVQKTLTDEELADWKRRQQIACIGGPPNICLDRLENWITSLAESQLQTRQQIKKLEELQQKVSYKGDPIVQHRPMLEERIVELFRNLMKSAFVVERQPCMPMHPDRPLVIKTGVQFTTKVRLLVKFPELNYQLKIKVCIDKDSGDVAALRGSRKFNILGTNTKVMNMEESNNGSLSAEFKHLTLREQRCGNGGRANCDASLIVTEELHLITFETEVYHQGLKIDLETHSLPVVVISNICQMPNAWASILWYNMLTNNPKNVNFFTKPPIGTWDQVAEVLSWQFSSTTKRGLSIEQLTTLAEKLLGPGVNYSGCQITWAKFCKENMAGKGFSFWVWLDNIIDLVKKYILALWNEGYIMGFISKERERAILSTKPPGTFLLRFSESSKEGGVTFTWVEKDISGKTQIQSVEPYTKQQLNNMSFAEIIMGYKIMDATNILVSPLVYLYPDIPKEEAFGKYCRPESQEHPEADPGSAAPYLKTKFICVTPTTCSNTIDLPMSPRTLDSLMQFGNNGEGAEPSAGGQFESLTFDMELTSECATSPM
Method in brief: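 STAT3-dependent luciferase reporter assay in HepG2 cells with IL-6 stimulation; IC50 given as mean ± SD of at least three independent experiments.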

MDA-MB-468 = experiment: Antiproliferative activity against human MDA-MB-468 cells overexpressing STAT3 assessed as inhibition of cell growth incubated for 72 hrs by MTT assay; type: functional, cell-based; details: MDA-MB-468, 72 h
Method in brief: (§1)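 MTT proliferation assay; MDA-MB-468 grown in DMEM/F-12 and HEL in high-glucose DMEM, each with 10% FBS and penicillin/streptomycin, at 37 °C under 5% CO₂. IC50 given as mean ± SD of at least three independent experiments.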

HEL = experiment: Antiproliferative activity against human HEL cells harboring JAK2 V617F mutant assessed as inhibition of cell growth incubated for 72 hrs by MTT assay; type: functional, cell-based; method in brief: as §1
[2] = biological target: T1, Signal transducer and activator of transcription 3; experiment: Displacement of 5'-FAM-GpYLPQTV-NH2 from His-tagged STAT3-SH2 domain (127 to 722 residues) (unknown origin) assessed as binding rate at 100 uM […] by fluorescence polarization assay; details: time 90.0 min
[3] = biological target: T1, Signal transducer and activator of transcription 3; experiment: Displacement of 5'-FAM-GpYLPQTV-NH2 from His-tagged STAT3-SH2 domain (127 to 722 residues) (unknown origin) assessed as binding rate at 20 uM […] by fluorescence polarization assay; details: time 90.0 min
[4] = biological target: T1, Signal transducer and activator of transcription 3; experiment: Binding affinity to His-tagged STAT3-SH2 domain (127 to 722 residues) (unknown origin) by surface plasmon resonance analysis
Method in brief: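 SPR on a Biacore T200 with STAT3 SH2 domain. Analytes were run as concentration series, and KD was taken as the equilibrium constant.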

[5] = biological target: T1, Signal transducer and activator of transcription 3; experiment: Displacement of 5'-FAM-GpYLPQTV-NH2 from His-tagged STAT3-SH2 domain (127 to 722 residues) (unknown origin) assessed as binding rate at 50 uM […] by fluorescence polarization assay; details: time 90.0 min
MCF7 = experiment: Antiproliferative activity against human MCF7 cells expressing low levels of STAT3 assessed as inhibition of cell growth incubated for 72 hrs by MTT assay; type: functional, cell-based; details: MCF7, 72 h
Method in brief: (§2)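 MTT proliferation assay on MCF-7 and MDA-MB-453 cells; IC50 given as mean ± SD of at least two independent experiments.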

MDA-MB-453 = experiment: Antiproliferative activity against human MDA-MB-453 cells expressing low levels of STAT3 assessed as inhibition of cell growth incubated for 72 hrs by MTT assay; type: functional, cell-based; details: MDA-MB-453, 72 h; method in brief: as §2

CCCC(C)Oc1ccc(C(=O)Nc2ccc3nc(SCC(=O)N[C@@H](C)c4ccccc4)sc3c2)cc1 (stereo partly drawn)
IC50 ([1]; hepg2): 1600 nM | IC50 (MDA-MB-468): 2210 nM | IC50 (HEL): > 10000 nM

CCCC(C)Oc1ccc(C(=O)Nc2ccc3nc(SCC(=O)N[C@@H](C)c4ccc(O)cc4)sc3c2)c(OC)c1C (stereo partly drawn)
IC50 [1]: 200 nM | IC50 (MDA-MB-468): 700 nM | IC50 (HEL): 680 nM

CCCC(C)Oc1ccc(C(=O)Nc2ccc3nc(SCC(=O)N[C@@H](C)c4ccccc4)sc3c2)c(Cl)c1 (stereo partly drawn)
IC50 [1]: 1340 nM

CCCC(C)Oc1ccc(C(=O)Nc2ccc3nc(SCC(=O)N[C@@H](C)c4cccc(O)c4)sc3c2)c(OC)c1C (stereo partly drawn)
IC50 [1]: 150 nM | IC50 (MDA-MB-468): 2240 nM | IC50 (HEL): 620 nM

CCCC(C)Oc1ccc(C(=O)Nc2ccc3nc(SCC(=O)N[C@@H](C)c4ccccc4)sc3c2)c(OC)c1 (stereo partly drawn)
IC50 [1]: 2200 nM

COc1ccc([C@H](C)NC(=O)CNc2nc3ccc(NC(=O)c4ccc(OC)c(C)c4OC)cc3s2)cc1
IC50 [1]: 1490 nM

CCCC(C)Oc1ccc(C(=O)Nc2ccc3nc(SCC(=O)N[C@@H](C)c4ccccc4)sc3c2)cc1C#N (stereo partly drawn)
IC50 [1]: > 10000 nM

CCCC(C)Oc1ccc(C(=O)Nc2ccc3nc(SCC(=O)N[C@@H](C)c4ccccc4)sc3c2)cc1F (stereo partly drawn)
IC50 [1]: > 10000 nM

COCCOc1ccc(C(=O)Nc2ccc3nc(SCC(=O)N[C@@H](C)c4ccc(OC)cc4)sc3c2)c(OC)c1C
IC50 [1]: 260 nM | IC50 (MDA-MB-468): 1160 nM | IC50 (HEL): 1440 nM

COc1ccc([C@H](C)NC(=O)CSc2nc3ccc(NC(=O)c4ccc(OC)c(C)c4OC)cc3s2)cc1
IC50 [1]: 120 nM | IC50 (MDA-MB-468): 2050 nM | IC50 (HEL): 1340 nM

CCCc1cc(C(=O)Nc2ccc3nc(SCC(=O)N[C@@H](C)c4ccccc4)sc3c2)ccc1OC(C)CCC (stereo partly drawn)
IC50 [1]: > 10000 nM

CCCC(C)Oc1ccc(C(=O)Nc2ccc3nc(SCC(=O)N[C@@H](C)c4ccccc4)sc3c2)cc1Br (stereo partly drawn)
IC50 [1]: 2150 nM

COc1ccc([C@H](C)NC(=O)CSc2nc3ccc(NC(=O)c4ccc(OC(C)C)c(C)c4OC)cc3s2)cc1
IC50 [1]: 220 nM | IC50 (MDA-MB-468): 1810 nM | IC50 (HEL): 1290 nM

CCCC(C)Oc1ccc(C(=O)Nc2ccc3nc(SCC(=O)N[C@@H](C)c4ccccc4)sc3c2)cc1Cl (stereo partly drawn)
IC50 [1]: > 10000 nM

CCC[C@@H](C)Oc1ccc(C(=O)Nc2ccc3nc(SCC(=O)N[C@@H](C)c4ccccc4)sc3c2)cc1C
IC50 [1]: 900 nM

CCCC(C)Oc1ccc(C(=O)Nc2ccc3nc(SCC(=O)N[C@@H](C)c4ccccc4)sc3c2)cc1OC (stereo partly drawn)
IC50 [1]: 1420 nM

Cc1cc(Nc2nc(N[C@@H](C)c3ncc(F)cn3)ncc2Cl)[nH]n1 [AZD-1480]
IC50 (MDA-MB-468): 5870 nM | IC50 (HEL): 730 nM

COc1ccc([C@H](C)NC(=O)COc2nc3ccc(NC(=O)c4ccc(OC)c(C)c4OC)cc3s2)cc1
IC50 [1]: 8860 nM

CCCC(C)Oc1ccc(C(=O)Nc2ccc3nc(SCC(=O)N[C@@H](C)c4ccccc4)sc3c2)cc1C(F)(F)F (stereo partly drawn)
IC50 [1]: > 10000 nM

O=[N+]([O-])c1ccc2c(c1)S(=O)(=O)C=C2
Activity [2]: 95% | Activity [3]: 62.3% | Kd [4]: 1530 nM | Activity [5]: 71.1% | IC50 (MCF7): 1700 nM | IC50 (MDA-MB-453): 4400 nM | IC50 (HEL): 1590 nM

CCCC(C)Oc1ccc(C(=O)Nc2ccc3nc(SCC(=O)N[C@@H](C)c4ccccc4)sc3c2)c(C)c1C (stereo partly drawn)
IC50 [1]: 460 nM | IC50 (MDA-MB-468): 810 nM | IC50 (HEL): 930 nM

CCCC(C)Oc1ccc(C(=O)Nc2ccc3nc(SCC(=O)N[C@@H](C)c4ccccc4)sc3c2)c(C)c1 (stereo partly drawn)
IC50 [1]: 2720 nM

COc1ccc([C@H](C)NC(=O)CSc2nc3ccc(NC(=O)c4ccc(OCC(C)C)c(C)c4OC)cc3s2)cc1
IC50 [1]: 200 nM | IC50 (MDA-MB-468): 2020 nM | IC50 (HEL): 2050 nM

N#CC[C@H](C1CCCC1)n1cc(-c2ncnc3[nH]ccc23)cn1 [RUXOLITINIB]
IC50 (MDA-MB-468): > 20000 nM | IC50 (HEL): 1400 nM

CCCC(C)Oc1ccc(C(=O)Nc2ccc3nc(SCC(=O)N[C@@H](C)c4cccc(OC)c4)sc3c2)c(OC)c1C (stereo partly drawn)
IC50 [1]: 270 nM | IC50 (MDA-MB-468): 500 nM | IC50 (HEL): 870 nM

CCC[C@H](C)Oc1ccc(C(=O)Nc2ccc3nc(SCC(=O)N[C@@H](C)c4ccccc4)sc3c2)cc1C
IC50 [1]: 1200 nM

CCCC(C)Oc1ccc(C(=O)Nc2ccc3nc(SCC(=O)N[C@@H](C)c4ccccc4)sc3c2)c(F)c1F (stereo partly drawn)
IC50 [1]: > 10000 nM

CCCC(C)Oc1ccc(C(=O)Nc2ccc3nc(SCC(=O)N[C@@H](C)c4ccccc4)sc3c2)c(F)c1 (stereo partly drawn)
IC50 [1]: > 10000 nM

NS(=O)(=O)c1cccc2c1C(=O)c1cccc(O)c1C2=O
IC50 [1]: 98 nM | IC50 (MDA-MB-468): 730 nM | IC50 (HEL): 1460 nM

CCCC(C)Oc1ccc(C(=O)Nc2ccc3nc(SCC(=O)N[C@@H](C)c4ccccc4)sc3c2)cc1C (stereo partly drawn)
IC50 [1]: 950 nM | IC50 (MDA-MB-468): 730 nM | IC50 (HEL): > 10000 nM

COc1ccc([C@H](C)NC(=O)CSc2nc3ccc(NC(=O)c4ccc(OCCN5CCOCC5)c(C)c4OC)cc3s2)cc1
IC50 [1]: 240 nM | IC50 (MDA-MB-468): 1770 nM | IC50 (HEL): 3380 nM

COc1ccc([C@H](C)NC(=O)CSc2nc3ccc(NC(=O)c4ccc(OCCN(C)C)c(C)c4OC)cc3s2)cc1
IC50 [1]: 520 nM | IC50 (MDA-MB-468): 6570 nM | IC50 (HEL): 4980 nM

CCCC(C)Oc1ccc(C(=O)Nc2ccc3nc(SCC(=O)N[C@@H](C)c4ccccc4O)sc3c2)c(OC)c1C (stereo partly drawn)
IC50 [1]: 170 nM | IC50 (MDA-MB-468): 590 nM | IC50 (HEL): 970 nM

COc1ccc([C@H](C)NC(=O)CSc2nc3ccc(NC(=O)c4ccc(OCCN5CCCC5)c(C)c4OC)cc3s2)cc1
IC50 [1]: 1030 nM | IC50 (MDA-MB-468): 3360 nM | IC50 (HEL): 10400 nM

CCCC(C)Oc1ccc(C(=O)Nc2ccc3nc(SCC(=O)N[C@@H](C)c4ccccc4)sc3c2)cc1CC (stereo partly drawn)
IC50 [1]: > 10000 nM
